Reference: the RNAGym collection of RNA variant scans (doi:10.1126/science.aae0568)
This sample holds only a part of the variants without activity.

B1: tRNA (parent)
chain: GUUCCGUUGGCGUAAUGGUAACGCGUCUCCCUCCUAAGGAGAAGACUGCGGGUUCGAGUCCCGUACGGAACG

Variants of: B1
Assay: yeast fitness relative to wild type (ratio to wild type); higher = fitter; tRNA-Arg(CCU), competitive growth, 37 C, YPD
Outline: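 Genotype frequency changes were the basis for Darwinian fitness relative to wild type. The frequencies came from 100-nucleotide paired-end sequencing of gene amplicons from the start population and each end population of pooled yeast strains with tRNA-Arg(CCU) gene variants at the native locus. Competition ran in YPD at 37°C for 24 hours in six replicates, genotypes needed ≥ 100 starting reads, and estimates < 0.5 were set to 0.5.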

Point of comparison: G12C G17A, yeast fitness 0.673. Against it:
- U13A U16A U54A A65G — lower, ≤ 0.5
- U13C A69U — higher, 1.07
- U13C A57U — higher, 0.753
- U13C A40U C62A — lower, 0.557
- G12C G41C C60G — lower, ≤ 0.5
- U13C C24G U26A C55G C66A — lower, 0.561
- U13A A36G A43U G51A — lower, ≤ 0.5
- U13A C27U U64C — higher, 0.937
- G12U G23A A36G G39A — lower, ≤ 0.5
- U13A A14C C22A C31A A37G C55U A57G — lower, ≤ 0.5
- U13C A37U — lower, 0.543
- U13C A20G C49A U59C C62U A65U A70C — lower, 0.53
- U13C A20G C46U U47A — lower, ≤ 0.5
- U13C A15U C27U A69U — lower, ≤ 0.5
- U13A U16A C24G C33G — lower, ≤ 0.5
- U13A A45G G58C A69U A70U — lower, 0.603
- G12C G25A C49U — lower, 0.67
- U13A C31G — higher, 1.05
- G12C C34A G58C A65C A69C — lower, ≤ 0.5
- G12C U32C A65G — lower, 0.569
- U13C A36C C66U — lower, ≤ 0.5
- U13A A20G C24U U59C — lower, ≤ 0.5
- G12C G18C G50C — lower, ≤ 0.5
- U13A C22G U32C A42C G48C C55G G63A G68C — lower, ≤ 0.5
- G12C U32G C33G G48C — lower, ≤ 0.5
- G12C G39C G68C — lower, ≤ 0.5
- G12C G41C C46U — lower, 0.596
- G12U U54C — lower, 0.59
- U13C A45C G56A — higher, 0.743
- G12C U16C U28A C60U — lower, ≤ 0.5
- U13A A15G C22G U28A — lower, 0.619
- U13C A20U G39C A43C C49A U53A — lower, ≤ 0.5
- U13A G68U — higher, 0.824
- G12C C34U G44A G51C — lower, ≤ 0.5
- U13C A14U C31G G50A A65C — lower, 0.531
- U13A U26G C27A G39C A42G G51C — lower, ≤ 0.5
- G12C G17A C46G C66A — lower, ≤ 0.5
- U13A G41A G68C — lower, 0.504
- U13A C61A A65G — lower, 0.544
- U13A C27U A69U — higher, 0.864
- U13A C31U A40U — higher, 1.04
- G12C C55U — higher, 0.734
- U13C A43C — higher, 1.28
- U13C A43U — higher, 1.04
- U13A C62G C66A — lower, ≤ 0.5
- U13A C27G A43C A45U U64C — lower, 0.582
- U13A C31G C46G A69C — lower, ≤ 0.5
- U13A G18A — higher, 0.705
- U13C A15C C22U C34A C66A — lower, ≤ 0.5
- U13A C24U G51C — lower, 0.542
- G12C U28A C66U G68A — lower, ≤ 0.5
- U13C A45C — higher, 0.853
- U13C A45U — higher, 0.929
- U13C C22G C24U A37C G51C C55U A69C A70U — lower, ≤ 0.5
- U13A C66U — higher, 0.857
- G12U C30G — lower, ≤ 0.5
- G12C G67C — higher, 0.825
- G12C G67A — higher, 0.771
- G12C C49U U53C C60G — lower, ≤ 0.5
- G12U C60G — lower, ≤ 0.5
- U13A A69U — higher, 0.984
- G12C U32G A40U A57U A65U — lower, 0.568
- U13A C24A C30A — lower, 0.605
- U13C A43U C66U — higher, 0.705
- G12C U54A — higher, 0.701
- G12C U54C — higher, 0.702
- U13A C62G A69G — lower, 0.571
- G12C C46A — higher, 0.928
- G12C C46U — higher, 0.815
- U13A A36G — higher, 1.02
- G12C G25U G44C — lower, ≤ 0.5
- U13A C30U C55G G58C — lower, 0.56
- U13C A21C C55U A69C — lower, ≤ 0.5
- U13C A14G — higher, 0.704
- U13A A42C — higher, 1.05
- U13A A42G — higher, 0.851
- G12C U16C C31G — lower, ≤ 0.5
- G12C G25A C33G A37G A40C C49G G67C — lower, ≤ 0.5
- U13A C33G A37G — lower, ≤ 0.5
- U13A C31U C46A — lower, 0.665
- U13C A21G C31G U47C — lower, 0.555
- U13A U28A G63A G67A — lower, ≤ 0.5
- G12C C33A A42G — higher, 0.733
- G12C C31U G68C — lower, 0.505
- U13A C55U A69C — lower, 0.599
- U13A C27U A70U — higher, 0.867
- U13A U47C A69U — higher, 0.743
- U13A G48C C55G — lower, 0.554
- U13A G18A A69U — lower, 0.618
- U13A A37U U53G — lower, 0.536
- G12C C34A G44A C46U G68A — lower, ≤ 0.5
- U13A G38C G58C — higher, 0.798
- U13C A37C U53C — lower, 0.599
- U13A U28C C55U — higher, 0.741
- U13C A36U U64C — lower, ≤ 0.5
- G12C C31U A57U — lower, 0.603
- U13A A20U A37C — lower, 0.557
- U13A C27U A37C C61U — lower, ≤ 0.5
- U13A A45U — higher, 1
- U13C A57U U59A A69G — lower, 0.561
- U13A U32C G67A A70G — lower, 0.547
- U13A C55A — lower, 0.648
- U13A G17A U32A — lower, ≤ 0.5
- U13A A20G A21U A40U — lower, ≤ 0.5
- U13A G23A A36C G38A C60G C62G — lower, 0.557
- G12C G39A A57U — lower, ≤ 0.5
- U13A U59C C66A — lower, ≤ 0.5
- G12C G41C C66U — lower, 0.551
- U13A C27A A36C A42U U64G — lower, ≤ 0.5
- U13C A14G C24G C49G A69G — lower, ≤ 0.5
- G12C U28A G50A — lower, 0.606
- U13A C29G A43G G67A — lower, ≤ 0.5
- U13A U19A C24G C27U C33G G52C — lower, ≤ 0.5
- G12C G41A C60G A65G — lower, 0.519
- G12C C62G — higher, 0.739
- U13A C34G G50A C60G C61U — lower, ≤ 0.5
- U13A G18C A36G G41C G67A — lower, ≤ 0.5
- U13A G58A — higher, 1.06
- U13C A20G A37U C61A — lower, ≤ 0.5
- U13C A14G A45G — lower, ≤ 0.5
- G12C C31G G51A C55G A57G G68C — lower, ≤ 0.5
- U13A A14C C22A G48C A69U — lower, ≤ 0.5
- U13A A45G A65C — lower, 0.656
- U13A A21C C24A G25C C66G — lower, 0.512
- U13A G50C — lower, 0.653
- U13A A40G — higher, 0.733
- U13A A40C — higher, 0.789
- U13A U32C A65C — lower, 0.539
- U13A C62U — higher, 1.05
- G12C C31U G50A — higher, 0.677
- U13A C31A G44A A57G — lower, ≤ 0.5
- U13A A42U A57C C61U A65U — lower, ≤ 0.5
- U13A A20C C34U G50C A69U — lower, ≤ 0.5
- G12C U13G A15C A36U C55G — lower, ≤ 0.5
- U13C A21C G50A — lower, 0.509
- U13C A65G — higher, 0.956
- U13C C24G — lower, 0.672
- U13A C61G G68C — lower, ≤ 0.5
- G12C C33U C46G U54A — lower, ≤ 0.5
- G12C C62G C66U — lower, ≤ 0.5
- U13A C24G G25A C31U — lower, ≤ 0.5
- G12C C49A — lower, 0.562
- G12C C49U — higher, 0.893
- U13A U35C C46U C55G — lower, ≤ 0.5
- U13A C24U C55G — lower, 0.537
- U13A C29G C46G — lower, 0.583
- U13A C22G G25C C27U C30G — lower, ≤ 0.5
- G12C U47A G52C — lower, ≤ 0.5
- U13C A20C C22U C60G — lower, ≤ 0.5
- G12C U19A C27G — higher, 0.692
- G12C C33U U47C G48A G58A — lower, ≤ 0.5
- G12C C31U C62G — lower, 0.557
- U13A C22U C66U — lower, 0.534
- G12C G48C A70U — lower, 0.539
- G12C U13C U16A — higher, 0.704
- G12C U13A A20C A21G U26G — lower, ≤ 0.5
- G12U G38A G52A G56C — lower, ≤ 0.5
- U13C C22U G38C G51A A57C — lower, ≤ 0.5
- G12C C49U G52C A57C A65C — lower, 0.53
- U13A C33G A40G C60A — lower, ≤ 0.5
- U13A C22A A42U — lower, 0.582
- U13A A21C — lower, 0.65
- G12C U47A U54C — lower, 0.519
- G12C C31G C49G C55G A69U — lower, 0.527
- G12C C46U C49G — lower, 0.622
- U13A C49U U54C C62U G68C — lower, ≤ 0.5
